As usually defined, the GI50 is the concentration giving 50% growth inhibition. High values mean less potent growth inhibition, low ones more potent growth inhibition.

The nature of data set [1]: Antiproliferative activity against human U373 cells by MTT assay. In kind it is functional, U-373MG ATCC. The following applies: U373 MG. The gist of the method: (§1)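 Cell lines grown in RPMI with 10% heat-inactivated fetal calf serum, 4 mM glutamine, gentamicin, penicillin and streptomycin. Growth inhibition by colorimetric MTT assay across a five-line panel: U373 GBM, A549 NSCLC and SKMEL-28 melanoma (apoptosis-resistant), plus Hs683 oligodendroglioma and MCF-7 breast (apoptosis-sensitive).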
(In general: Tetrazolium assays rely on reduction of a dye to a coloured formazan, in cell work by metabolically active cells.)

Another data set relates to Brain. Kind of data set: Drug level in brain tumor of luciferase expressing human U251 cells xenografted mouse dosed intravenously and measured after 15 mins. In kind it is ADME, organism-based, U-251. To be noted: in vivo, iv, 0.25 h. In a few lines:
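Single intravenous injection into lateral tail vein of a mouse bearing a brain tumor; brain tumor extract taken 15 min post administration and analysed for intact compound.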

Another data set concerns A549. As to the kind of experiment: Antiproliferative activity against human A549 cells by MTT assay. In kind it is functional. In a few lines:
as §1

Data set [2] can be described thus: Antiproliferative activity against human Hs683 cells by MTT assay. In kind it is functional. The following applies: Hs 683. The gist of the method:
as §1

Data set [3] deals with U-251. Kind of data set: Antitumor activity against luciferase expressing human U251 cells xenografted in mouse assessed as inhibition of tumor growth at 10 mg/kg, ip dosed as 3 doses per week for 21 days. In kind it is functional, organism-based. The gist of the method:
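Orthotopic U251-luciferase human GBM tumors in mice; 10 mg/kg IP 3x weekly for 21 days versus 0.9% saline vehicle; relative tumor growth followed by temporal bioluminescence imaging.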
For orientation: A xenograft is tissue or cells of one species grown in another, often human tumour cells in immunodeficient mice.

The test system of data set [4] is U-251. As to the kind of experiment: Antitumor activity against luciferase expressing human U251 cells xenografted in mouse assessed as increase in mouse survival at 10 mg/kg, ip dosed as 3 doses per week for 21 days. In kind it is functional, organism-based. The gist of the method:
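Orthotopic mouse GBM model inoculated with 1×10^6 U251-LUC cells; 10 mg/kg IP 3x per week for 21 days, 0.9% saline vehicle control; mice without signs of GBM sacrificed on day 100 after inoculation and counted as long-term survivors; survival monitored.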

A short description of data set [5]: Growth inhibition of human NCI60 cells. In kind it is functional.
The next data set concerns MCF7. As to the kind of experiment: Antiproliferative activity against human MCF7 cells by MTT assay. In kind it is functional. The gist of the method:
as §1

In a further data set the test system is SK-MEL-28. Kind of data set: Antiproliferative activity against human SK-MEL-28 cells by MTT assay. In kind it is functional. In a few lines:
as §1

Active and inactive are the calls of the source. The calls are words filed in the database; no cut-off is given here.

With `CC(C)=C[C@H]1C[C@H](C)[C@]2(CC[C@]3(C)C[C@H]4[C@H](C(=O)C[C@@]4(C)O)/C(C=O)=C\C[C@H]32)O1` [OPHIOBOLIN A], the GI50 in [1] worked out at 0.06 µM; in the data set with A549, 100 nM; in data set [2], 20 nM; in data set [5] it was 70 nM; in the data set with MCF7, 0.06 µM; in the data set on SK-MEL-28, 50 nM. In the data set on Brain, the Drug uptake entry is given as “Active”. For the same compound, the TGI entry in the data set with U-251 [3] was “Active”. Further, the outcome with U-251 [4] was Active.
For `C[C@H]1C[C@H](C2OC2(C)C)O[C@@]12CC[C@]1(C)C[C@H]3[C@H](C(=O)C[C@@]3(C)O)/C(C=O)=C\C[C@H]12` (mixture of isomers), the concentration for 50% growth inhibition (GI50) in data set [1] turned out to be 0.6 µM; with A549, 600 nM; in data set [2] it was 400 nM; in the data set on MCF7, 0.6 µM; in the data set on SK-MEL-28, 400 nM.
In the case of `CC(=O)N[C@@H](CCCCn1cc2c3c1C[C@@](C)(O)[C@H]3C[C@@]1(C)CC[C@@]3(O[C@@H](C=C(C)C)C[C@@H]3C)[C@@H]1/C=C\2)C(=O)O`, the GI50 in [1] is over 100 µM; in the data set on A549, over 100000 nM; in [2], over 100000 nM; with MCF7 it was over 100 µM; with SK-MEL-28 it was over 100000 nM.
Turning to `C#CCCCOC(=O)/C=C/C1=C/C[C@@H]2[C@](C)(CC[C@@]23O[C@@H](C=C(C)C)C[C@@H]3C)C[C@H]2[C@@H]1C(=O)C[C@@]2(C)O`, the GI50 in data set [1] was found to be 20 µM; in the data set on A549, 15000 nM; in data set [2], 12000 nM; in the data set with MCF7 it was 12 µM; in the data set on SK-MEL-28, 23000 nM.
Regarding `C[C@H]1C[C@H]([C@H](Br)C(C)(C)OCc2cn(Cc3ccccc3)nn2)O[C@@]12CC[C@]1(C)C[C@H]3[C@H](C(=O)C[C@@]3(C)O)/C(C=O)=C\C[C@H]12`, the GI50 turned out to be 3.4 µM in data set [1]; 1200 nM in the data set on A549; 800 nM in data set [2]; 1.2 µM in the data set on MCF7; 1000 nM with SK-MEL-28.
The corresponding values for `CC(C)=C[C@H]1C[C@H](C)[C@]2(CC[C@]3(C)C[C@H]4[C@H](C(=O)C[C@@]4(C)O)C(/C=C/C#N)=C\C[C@H]32)O1` are 27 µM, 27000 nM, 22000 nM, 26 µM and 28000 nM.
For `CC(C)=C[C@H]1C[C@H](C)[C@]2(CC[C@]3(C)C[C@@H]4C(C)=CC(=O)[C@H]4/C(C=O)=C\C[C@H]32)O1` [3-ANHYDRO-6-EPI-OPHIOBOLIN A] the same measures were 18 µM, 9000 nM, 8000 nM, 10 µM and 8000 nM.
Regarding `CC(C)=C[C@H]1C[C@H](C)[C@]2(CC[C@]3(C)C[C@H]4c5c(cn(Cc6ccccc6)c5C[C@@]4(C)O)/C=C\[C@H]32)O1`, the GI50 in [1] turned out to be 69 µM; in the data set on A549, 51000 nM; in data set [2], 46000 nM; in the data set on MCF7, 40 µM; with SK-MEL-28, 58000 nM.
The corresponding values for `CC(C)=C[C@H]1C[C@H](C)[C@]2(CC[C@]3(C)C[C@H]4c5c(cn(CCc6ccc(O)cc6)c5C[C@@]4(C)O)/C=C\[C@H]32)O1` are 54 µM, 35000 nM, 33000 nM, 23 µM and 33000 nM.
The corresponding values for `COC(=O)/C=C/C1=C/C[C@@H]2[C@](C)(CC[C@@]23O[C@@H](C=C(C)C)C[C@@H]3C)C[C@H]2[C@@H]1C(=O)C[C@@]2(C)O` are 86 µM, 59000 nM, 59000 nM, 43 µM and 86000 nM.
Regarding `C#CCOC(C)(C)[C@@H](Br)[C@H]1C[C@H](C)[C@]2(CC[C@]3(C)C[C@H]4[C@H](C(=O)C[C@@]4(C)O)/C(C=O)=C\C[C@H]32)O1`, the GI50 in data set [1] was 1.4 µM; in the data set on A549 it was 800 nM; in data set [2], 600 nM; in the data set with MCF7, 0.8 µM; with SK-MEL-28, 600 nM.
With `CCCO[C@H]1O[C@@]2(OCCC)C[C@@](C)(O)[C@H]3C[C@@]4(C)CC[C@@]5(O[C@@H](C=C(C)C)C[C@@H]5C)[C@@H]4C/C=C/1[C@H]32`, the GI50 in data set [1] was 0.4 µM; in the data set on A549, 300 nM; in [2], 200 nM; with MCF7 it was 0.2 µM; in the data set on SK-MEL-28, 200 nM.
`CC(=O)O[C@]1(C)Cc2occ3c2[C@@H]1C[C@@]1(C)CC[C@@]2(O[C@@H](C=C(C)C)C[C@@H]2C)[C@@H]1/C=C\3`: the GI50 in [1] turned out to be 8 µM; in the data set with A549 it was 6000 nM; in [2], 11000 nM; in the data set with MCF7, 13 µM; with SK-MEL-28, 6000 nM.
Take `CO[C@H]1O[C@@]2(OC)C[C@@](C)(O)[C@H]3C[C@@]4(C)CC[C@@]5(O[C@@H](C=C(C)C)C[C@@H]5C)[C@@H]4C/C=C/1[C@H]32`: the GI50 in [1] was 0.4 µM; in the data set with A549, 300 nM; in [2], 400 nM; in the data set with MCF7 it was 0.4 µM; in the data set on SK-MEL-28 it was 300 nM.
As for `C#CCCCCOC(C)(C)[C@@H](Br)[C@H]1C[C@H](C)[C@]2(CC[C@]3(C)C[C@H]4[C@H](C(=O)C[C@@]4(C)O)/C(C=O)=C\C[C@H]32)O1`, the concentration for 50% growth inhibition (GI50) in data set [1] was 2.2 µM; in the data set with A549 it was 1000 nM; in data set [2], 800 nM; with MCF7, 1.4 µM; in the data set with SK-MEL-28, 600 nM.
Regarding `CC(C)=C[C@H]1C[C@H](C)[C@]2(CC[C@]3(C)C[C@H]4c5c(cnnc5C[C@@]4(C)O)CC[C@H]32)O1`, the GI50 in data set [1] was 30 µM; with A549 it was 34000 nM; in data set [2] it was 29000 nM; in the data set on MCF7, 27 µM; in the data set with SK-MEL-28, 29000 nM.
As to `CC(C)=C[C@H]1C[C@H](C)[C@]2(CC[C@]3(C)C[C@H]4c5c(cn(CCCCCCn6cc7c8c6C[C@@](C)(O)[C@H]8C[C@@]6(C)CC[C@@]8(O[C@@H](C=C(C)C)C[C@@H]8C)[C@@H]6/C=C\7)c5C[C@@]4(C)O)/C=C\[C@H]32)O1`, the GI50 in data set [1] was 30 µM; in the data set with A549 it was 26000 nM; in data set [2], 25000 nM; with MCF7, 14 µM; in the data set on SK-MEL-28 it was 24000 nM.
Consider `CC(=O)N[C@@H](CCCC/N=C/C1=C/C[C@@H]2[C@](C)(CC[C@@]23O[C@@H](C=C(C)C)C[C@@H]3C)C[C@H]2[C@@H]1C(=O)C[C@@]2(C)O)C(=O)O`, for which the GI50 turned out to be 4 µM in data set [1]; 3000 nM in the data set with A549; 3000 nM in data set [2]; 4 µM in the data set with MCF7; 3000 nM with SK-MEL-28.
For the compound `CCOC1O[C@@]2(OCC)C[C@@](C)(O)[C@H]3C[C@@]4(C)CC[C@@]5(O[C@@H](C=C(C)C)C[C@@H]5C)[C@@H]4C/C=C/1[C@H]32` (mixture of isomers), the GI50 came out at 0.4 µM in data set [1]; 300 nM in the data set on A549; 200 nM in data set [2]; 0.2 µM with MCF7; 100 nM in the data set with SK-MEL-28.
As for `CCOC(C)(C)[C@@H](Br)[C@H]1C[C@H](C)[C@]2(CC[C@]3(C)C[C@H]4[C@H](C(=O)C[C@@]4(C)O)/C(C=O)=C\C[C@H]32)O1`, the GI50 in data set [1] amounted to 1.2 µM; in the data set with A549, 900 nM; in data set [2] it was 900 nM; in the data set on MCF7, 1.2 µM; in the data set on SK-MEL-28 it was 600 nM.

The values above are taken from ChEMBL document CHEMBL3621064, “Fungal metabolite ophiobolin A as a promising anti-glioma agent: In vivo evaluation, structure-activity relationship and unique pyrrolylation of primary amines” (Bioorg Med Chem Lett, 2015).
